# Screens: PubChem, Broad Institute
# PDI turbidity – inhibitors of human protein disulfide isomerase | P07237 | inhibition, % at 10 µM | AID 588391 | PDI insulin aggregation turbidity, A650, 90 min | 350,000 compounds, 0.052% hits;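 active = mean inhibition across replicates of 30% or more, whatever share of single replicates reach that level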
# S100A4 MyoIIA – blocks human S100A4 binding to myosin IIA peptide | P26447 | S100A4/TAMRA-MyoIIA peptide fluorescence polarization | inhibition, % at 10.7 µM | 360,000 compounds, 0.14% hits;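 active = mean inhibition of at least 70% across replicates, with every replicate also reaching that level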
#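 System – human S100A4 monomer protein, biochemical binding assay · Buffer or medium – Calcium-containing HEPES buffer, pH 7.2 · Timing – 5 min between mix addition and reading · Also added – TAMRA-labelled myosin IIA heavy-chain peptide probe, 5 nM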
# ERAP1 HTS inh – blocks human ERAP1 aminopeptidase activity; Q9NZ08; recombinant ERAP1, Leu-AMC fluorescence, 60 min; inhibition, % at 10.7 µM; 340,000 compounds, 0.15% hits; AID 652197;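 active = mean replicate inhibition of at least 30%, or all replicates individually reaching that 30% level; inactive = mean below 30% and not every replicate reaching it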;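 note: 0% = neutral control wells and 100% = L-leucinethiol positive control wells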
# Target sequence (Q9NZ08 whole entry, looked up): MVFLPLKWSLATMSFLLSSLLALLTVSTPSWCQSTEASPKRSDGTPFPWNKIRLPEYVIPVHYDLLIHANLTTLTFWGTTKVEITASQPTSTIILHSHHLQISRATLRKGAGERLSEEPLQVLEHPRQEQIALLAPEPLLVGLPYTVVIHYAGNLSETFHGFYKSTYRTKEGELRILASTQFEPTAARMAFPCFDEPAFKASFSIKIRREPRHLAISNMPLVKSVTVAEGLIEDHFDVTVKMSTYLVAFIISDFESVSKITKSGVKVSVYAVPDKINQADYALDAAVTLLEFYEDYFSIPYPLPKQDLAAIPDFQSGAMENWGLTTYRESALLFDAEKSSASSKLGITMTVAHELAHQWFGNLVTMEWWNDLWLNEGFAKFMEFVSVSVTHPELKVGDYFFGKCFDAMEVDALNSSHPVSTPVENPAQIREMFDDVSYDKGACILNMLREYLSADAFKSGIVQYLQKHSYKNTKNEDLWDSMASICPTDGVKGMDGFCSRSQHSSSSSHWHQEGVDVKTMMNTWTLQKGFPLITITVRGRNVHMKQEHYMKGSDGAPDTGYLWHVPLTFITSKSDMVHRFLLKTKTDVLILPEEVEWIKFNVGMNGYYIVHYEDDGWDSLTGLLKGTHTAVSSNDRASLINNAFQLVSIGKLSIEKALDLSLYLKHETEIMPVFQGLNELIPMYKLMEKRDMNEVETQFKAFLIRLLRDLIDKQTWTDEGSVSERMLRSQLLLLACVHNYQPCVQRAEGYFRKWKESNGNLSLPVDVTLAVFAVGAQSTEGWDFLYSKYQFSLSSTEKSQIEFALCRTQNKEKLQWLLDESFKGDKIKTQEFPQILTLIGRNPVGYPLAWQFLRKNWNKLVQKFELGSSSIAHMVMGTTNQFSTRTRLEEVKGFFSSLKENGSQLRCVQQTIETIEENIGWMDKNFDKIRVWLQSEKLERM
# FGF22 binding-1 – FGF22 (human) thermal shift binding | 340,000 compounds, 1.5% hits | AID 651658 | Q9HCT0 | activity (Tm shift, normalised), % at 9.99 µM | recombinant FGF22 thermal shift, SYPRO orange fluorescence; percent of sucrose octasulfate shift, DMSO zero;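 active = mean Tm shift, scaled 0 neutral to 100 positive control, at about 1.3% or above, every replicate too, limit read from the data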
# ERp5 block – inhibitors of human ERp5; ERp5 insulin aggregation, absorbance 650 nm, 90 min; inhibition, % at 9.99 µM; 350,000 compounds, 0.05% hits; AID 651711;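 active = mean replicate inhibition above about 25%, with every replicate also reaching it, limit read from the data, passing the limit was not always enough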
# FGF22 binding-2 – FGF22 (human) binding in thermal shift; shares compounds with FGF22 binding-1; recombinant FGF22 thermal shift, SYPRO orange fluorescence; thermal shift activity, °C (ΔTm) at 38 µM; 1,000 compounds, 2% hits; AID 720646;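 active = fitted rise in melting shift crosses a set limit at or below the top valid dose tested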
# SYPRO no-protein – shows thermal shift signal without protein, FGF22 counter-screen. shares compounds with FGF22 binding-1. compound-only SYPRO orange thermal shift counter-screen, no protein. AC50, µM (series often up to 38 µM). 1,000 compounds, 2% hits. AID 743019;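 active = rising signal whose fitted curve reaches the 0.54 level within the top valid dose, showing a melting point, actives reach about 13 µM in these data; inactive = the rest, including activity in the opposite direction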; note: value is where the raw curve crosses a fixed level and not half-maximal
# Active calls of the source: *; i = inactive; x = no result shown; [ ] = remark or other dose. This is one part of a sample in which hits are shown more often than they occur.
SMILES,PDI turbidity,S100A4 MyoIIA,ERAP1 HTS inh,FGF22 binding-1,ERp5 block,FGF22 binding-2,SYPRO no-protein
OC[C@@H]1[C@@H](c2ccc(-c3ccccc3)cc2)[C@@H]2CN(Cc3ccccn3)CCCCN12,x,-3,0,0,6,x,x
Cc1ccccc1-c1ccccc1[C@@H]1[C@@H](C#N)N(C(=O)c2ccccc2)[C@H]1CO,x,1,1,1.3*,0,-0.035,i
Cc1noc(C)c1NC(=O)Nc1ccc2c(c1)C(=O)N([C@H](C)CO)C[C@H](C)[C@H](CN(C)C(=O)Nc1ccc(F)cc1)O2,x,-9,0,0,0,x,x
O=C(NN=C1CCCC1)c1ccc(Cl)cc1,0,-6,-1,0,0,x,x
CCCNC(=O)C1(C)CCCN(C(=O)C2(c3ccc(Cl)cc3)CCCC2)C1 (configuration not stated),6,-1,7,0,6,x,x
O=C(CCNC(=O)c1ccco1)Nc1cccc(Br)c1,4,34,-4,0,0,x,x
CN(C)CCN1C(=O)C2C3C=CC(C3)C2C1=O (configuration not stated),13,-3,-3,15*,-3,-0.047,i
COc1ccc(C(C)(NC(C)=O)c2nc(-c3ccncc3)cs2)cc1 (configuration not stated),0,0,2,18*,1,0.046,i
CN(C)S(=O)(=O)c1ccc(C(=O)Nc2nc(-c3cc4ccccc4o3)cs2)cc1,-1,-1,0,0,4,x,x
CO[C@H]1CN(C)C(=O)c2ccc(NC(C)=O)cc2OC[C@@H](C)N(CCc2ccccc2)C[C@@H]1C,x,6,2,0,-2,x,x
CN(C(=O)Cn1nnc2ccccc2c1=O)C1CCCCC1,-2,2,-2,1.8*,-4,0.092,i
COc1ccc(NC(=O)N(C)C[C@@H]2Oc3ccc(NC(=O)Cc4ccccc4)cc3C(=O)N([C@H](C)CO)C[C@H]2C)cc1,x,-3,-1,1.5*,5,0.097[42 µM],i
CC(C)(C)S(=O)(=O)/C(C#N)=N/Nc1ccc(Cl)cc1,5,0,6,1.7*,3,0.023,i
O=C(COc1ccc(S(=O)(=O)NC2CCCCC2)cc1)NC1CCCCC1,21,x,x,x,x,x,x
C/C(CC(=O)Nc1ccc2c(c1)OCCO2)=N\NC(=O)COc1ccc(C)cc1Br,-10,13,-1,2.9*,3,0.005,i
O=C(Nc1c(C(=O)NCc2ccco2)cnn1-c1ccccc1)c1cccc(F)c1,-8,x,x,x,x,x,x
OC[C@H]1[C@@H](c2ccc(-c3cccnc3)cc2)[C@@H]2CN(Cc3ccccn3)CCCCN12,x,-6,-2,1.5*,-1,0.023,i
COc1ccc(NC(=O)N(C)C[C@H]2Oc3ccc(NC(=O)Cc4ccccc4)cc3C(=O)N([C@@H](C)CO)C[C@H]2C)cc1,x,2,-1,-1,-2,x,x
OC[C@@H]1[C@@H](c2ccc(-c3cccnc3)cc2)[C@@H]2CN(Cc3ccccn3)CCCCN12,x,-12,-1,1.5*,1,0.022,i
CC(C)NC(=O)Nc1cccc2c1O[C@@H](CN(C)Cc1ccc(C(=O)Nc3ccccc3N)cc1)[C@@H](C)CN([C@H](C)CO)C2=O,x,-4,1,1.5*,4,0.17,i
C[C@H]1CN([C@@H](C)CO)C(=O)Cc2cc(NC(=O)Nc3cccc4ccccc34)ccc2O[C@@H]1CN(C)Cc1ccc(C(F)(F)F)cc1,x,-16,0,0,3,x,x
C/C=C/c1ccc([C@H]2[C@@H](CO)N(C(C)=O)C23CN(C(=O)c2ccc(F)cc2)C3)cc1,x,-11,1,1.4*,-5,-0.22,i
O=C(CNC(=O)Cc1ccc(Cl)cc1)NCC(=O)N1CCCCC1,5,-2,6,0,0,x,x
O=C(N[C@@H]1CC[C@@H](CCNC(=O)C2CCCCC2)O[C@@H]1CO)c1ccccn1,x,-4,-3,0,-2,x,x
O=C(CSc1nnc(SCc2ccccc2)s1)NNC(=S)Nc1ccccc1,-4,0,-3,-1,12,x,x
SMILES,PDI turbidity,S100A4 MyoIIA,ERAP1 HTS inh,FGF22 binding-1,ERp5 block,FGF22 binding-2,SYPRO no-protein
O=C(N[C@@H]1CC[C@H](CC(=O)N2CCN(c3ccccc3)CC2)O[C@@H]1CO)c1ccccc1,x,2,-3,1.9*,-5,-0.057[42 µM],i
O=C(CN(Cc1ccccc1)S(=O)(=O)c1ccccc1)N/N=C/c1ccccc1C(=O)O,7,-3,-5,2.3*,-6,-0.1,i
Cc1ccc(S(=O)(=O)N2CCN(C(=O)c3ccc(N4CCCC4)c([N+](=O)[O-])c3)CC2)cc1,4,2,1,0,0,x,x
O=C(CN1C(=O)/C(=C/c2ccccc2F)Oc2ccccc21)N1CCN(c2ccccn2)CC1,3,x,x,x,x,x,x
Cc1ccc(S(=O)(=O)Nc2ccc3c(c2)CC(=O)N([C@H](C)CO)C[C@@H](C)[C@H](CN(C)C(=O)Nc2ccccc2)O3)cc1,x,-11,2,2.2*,5,0.13,i
CCn1c(CNC(=O)c2ccc(Cl)cc2)nnc1SCC(=O)N1CCOCC1,-4,9,-5,0,1,x,x
COCC(=O)N1CC2(C1)[C@H](c1ccccc1)[C@@H](CO)N2C(=O)NC1CCCC1,x,-4,1,1.3*,0,0.018,i
CC(=O)N1CCCCN2[C@H](CO)[C@@H](c3ccc(-c4ccncc4)cc3)[C@H]2C1,x,5,2,0,-1,x,x
NS(=O)(=O)c1ccc(CCNC(=O)c2cccc(S(=O)(=O)N3CCCC3)c2)cc1,1,-8,-3,1,1,x,x
CN(C)CC(=O)Nc1ccc2c(c1)[C@@H]1C[C@H](CC(=O)N(C)C)O[C@@H](CO)[C@@H]1O2,x,-3,-1,2.3*,-3,0.12,i
COc1ccccc1-c1cnc2c(c1)C(=O)N([C@@H](C)CO)C[C@H](C)[C@H](CN(C)C(=O)c1cccnc1)O2,x,25,0,1.9*,8,0.27,i
C[C@@H]1CN([C@H](C)CO)S(=O)(=O)c2ccc(C3=CCCC3)cc2O[C@@H]1CN(C)C(=O)Nc1ccc2c(c1)OCO2,x,-1,-3,1.2*,4,-0.49,i
COCCn1c(C)cc(C(=O)COC(=O)c2n[nH]c3ccccc23)c1C,-2,x,x,x,x,x,x
CCCN(C)C[C@H]1Oc2cc(-c3ccncc3)ccc2S(=O)(=O)N([C@H](C)CO)C[C@H]1C,x,7,-1,2.1*,-4,-0.062,i
COc1ccccc1-n1nnnc1SCC(=O)Nc1oc(C)c2c(C)n[nH]c(=O)c12,11,0,3,0,1,x,x
COc1ccccc1NC(=O)NC[C@@H]1CC[C@@H]2[C@@H](CN2S(=O)(=O)c2ccc(Cl)cc2)O1,x,-3,-2,x,1,x,x
O=c1c2cc([N+](=O)[O-])cc([N+](=O)[O-])c2[nH]n1-c1ccccc1,7,-4,7,1.8*,1,0.26,i
